Assay results from publication PMC2720137 (Cancer cell, 2008).

Legend:
[1] = tested on: YRP1-pURA3-2μ-GAL1-p110αH1047R-CAAX; experiment: Reverse halo assay; format: cell-based, S. cerevisiae; details: 10 μl of a 10 mM DMSO stock spotted on cellulose disc, SD −URA +Galactose
[2] = tested on: phospho-Akt (Thr308, Ser473) in L814C MCF10A cells; experiment: Phospho-Akt western blot, L814C MCF10A cell line; format: cell-based, human; details: 1 hour treatment, serial dilutions
[3] = tested on: phospho-Akt (Thr308, Ser473) in I800M MCF10A cells; experiment: Phospho-Akt western blot, I800M MCF10A cell line; format: cell-based, human; details: 1 hour treatment, serial dilutions
[4] = tested on: MCF10A cells expressing p110α-H1047R I800L; experiment: MCF10A EGF-independent growth; format: cell-based, human; details: media lacking EGF, Alamar Blue
In short: (§1)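 MCF10A cells were retrovirally transduced with pMIG p110α-H1047R mutants (IRES-GFP) after EcoR nucleofection, then FACS-sorted to >95% GFP+. Cells were seeded at 2 × 10^3 per 96-well in growth medium, and after 2 days switched to EGF-free medium with PI3K inhibitors (DMSO stocks 1:1000). Every 2 days: resazurin (120 µg/ml stock, 1:20) added for 2 h at 37°C plus 15 min RT, fluorescence read at ex 520/em 590 nm, and medium refreshed. Mean ± SEM.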

[5] = tested on: MCF10A cells expressing p110α-H1047R L814C; experiment: MCF10A EGF-independent growth; format: cell-based, human; details: media lacking EGF, Alamar Blue
In short: as §1

[6] = target: Myc-tagged p110α-H1047R I800L (Homo sapiens, UniProt P42336, H1047R/I800L); experiment: In vitro PI3K assay, I800L mutant; format: biochemical; details: I800L vs p110α-H1047R, 10 μM ATP
Myc-tagged p110α-H1047R I800L, sequence (P42336 whole entry I800L/H1047R): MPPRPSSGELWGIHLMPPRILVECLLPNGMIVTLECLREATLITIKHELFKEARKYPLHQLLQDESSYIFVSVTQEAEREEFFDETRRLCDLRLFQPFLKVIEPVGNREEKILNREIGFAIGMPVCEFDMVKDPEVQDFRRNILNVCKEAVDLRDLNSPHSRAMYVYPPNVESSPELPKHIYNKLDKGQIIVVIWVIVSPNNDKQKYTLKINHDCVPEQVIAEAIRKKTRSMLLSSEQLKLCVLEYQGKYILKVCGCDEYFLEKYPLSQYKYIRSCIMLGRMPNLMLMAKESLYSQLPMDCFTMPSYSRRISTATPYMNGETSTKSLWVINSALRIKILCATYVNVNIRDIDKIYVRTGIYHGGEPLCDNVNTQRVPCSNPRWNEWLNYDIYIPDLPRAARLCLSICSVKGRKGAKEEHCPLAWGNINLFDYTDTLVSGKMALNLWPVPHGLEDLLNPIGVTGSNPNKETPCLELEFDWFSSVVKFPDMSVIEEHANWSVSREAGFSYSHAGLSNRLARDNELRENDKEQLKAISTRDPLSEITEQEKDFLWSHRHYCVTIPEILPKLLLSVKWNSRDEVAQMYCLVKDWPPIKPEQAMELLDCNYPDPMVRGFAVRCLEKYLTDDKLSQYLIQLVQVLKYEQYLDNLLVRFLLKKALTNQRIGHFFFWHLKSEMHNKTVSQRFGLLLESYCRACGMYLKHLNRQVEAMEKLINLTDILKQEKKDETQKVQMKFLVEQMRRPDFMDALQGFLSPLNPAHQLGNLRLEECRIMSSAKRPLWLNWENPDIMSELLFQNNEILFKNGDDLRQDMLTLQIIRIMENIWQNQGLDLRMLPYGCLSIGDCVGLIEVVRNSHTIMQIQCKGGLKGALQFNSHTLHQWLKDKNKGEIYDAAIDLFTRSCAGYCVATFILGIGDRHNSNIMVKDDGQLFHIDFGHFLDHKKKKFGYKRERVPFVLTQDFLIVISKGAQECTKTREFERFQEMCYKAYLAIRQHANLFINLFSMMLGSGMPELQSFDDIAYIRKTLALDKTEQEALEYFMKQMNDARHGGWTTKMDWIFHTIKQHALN

[7] = tested on: phospho-Akt (Thr308, Ser473) in I800L MCF10A cells; experiment: Phospho-Akt western blot, I800L MCF10A cell line; format: cell-based, human; details: for resistance of phospho-Akt levels: 1 hour treatment, serial dilutions; for change in inhibitor sensitivity of phospho-308 Akt: seen in phospho-308 Akt but not phospho-473
[8] = tested on: MCF10A cells expressing p110α-H1047R I800M; experiment: MCF10A EGF-independent growth; format: cell-based, human; details: media lacking EGF, Alamar Blue
In short: as §1

[9] = tested on: Myc-tagged p110α-H1047R L814C; format: biochemical, human; details: L814C vs p110α-H1047R, 10 μM ATP
[10] = tested on: Myc-tagged p110α-H1047R I800M; format: biochemical, human; details: I800M vs p110α-H1047R, 10 μM ATP
[11] = tested on: PI4KIIIβ with the mutation corresponding to Y836M; details: ref Balla et al., 2008; cited from earlier work
[12] = tested on: wild-type AFS92 strain expressing p110α-CAAX; experiment: Rescue of PI3K-induced growth inhibition, yeast serial dilutions; format: cell-based, S. cerevisiae; details: 5 μM PI-103, galactose
[13] = tested on: drug-permeablized YRP1 strain expressing p110α-CAAX; experiment: as above; format: cell-based, S. cerevisiae; details: 5 μM PI-103, galactose
[14] = tested on: phospho-Akt in p110α-expressing MCF10A cell lines; format: cell-based, human; details: 30 μM PI-103, 1 hour, after 24 hours EGF starvation, all cell lines
In short: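 GFP-sorted MCF10A lines transduced with p110α mutants, at 40-70% confluence, were starved 24 h in MCF10A medium lacking EGF and insulin. They were then given normal growth medium and/or inhibitor (DMSO control) for 60 min. Cells were lysed in PI3K lysis buffer (50 mM Tris pH 7.4, 300 mM NaCl, 1% Triton X-100, phosphatase/protease inhibitors) and western blotted for phospho-Akt.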

[15] = tested on: S. cerevisiae overexpressing membrane-localized p110α; details: ref Rodriguez-Escudero et al., 2005; cited from earlier work
p110α = details: ref Brunn et al., 1996; Vlahos et al., 1994; cited from earlier work

SMILES	growth halo in reverse halo assay [1]	sensitization of phospho-Akt levels [2]	resistance of phospho-Akt levels [3]	inhibitor resistance of EGF-independent growth [4]	sensitization of cell growth [5]	decrease in inhibitor potency (mutant IC50 / WT IC50) [6]	resistance of phospho-Akt levels [7]	inhibitor resistance of EGF-independent growth [8]	decrease in inhibitor potency (mutant IC50 / WT IC50) [10]	other results
Cc1ccc([N+](=O)[O-])cc1S(=O)(=O)N(C)/N=C/c1cnc2ccc(Br)cn12 [PIK-75]	produced only a thin ring of growth	–	–	–	–	–	–	–	–	–
CC(=O)Nc1nc(C)c(-c2ccc(Cl)c(S(=O)(=O)NCCO)c2)s1 [PIK-93]	–	~30 fold	approximately 10 fold	most pronounced	strong sensitization	5-10 fold	approximately 3 fold	most pronounced	5-10 fold	drug sensitization (mutant IC50 / WT IC50) [9]: approximately 100 fold; drug resistance of active mutant kinase [11]: resistant
Cn1c(=O)n(-c2ccc(C(C)(C)C#N)cc2)c2c3cc(-c4cnc5ccccc5c4)ccc3ncc21 [BEZ-235]	–	sensitization is seen	Significant resistance is not observed	–	minimal or no sensitization	–	Significant resistance is not observed	less dramatic	–	inhibitor sensitization of EGF-independent growth [4]: sensitized; change in inhibitor sensitivity in vitro [6]: sensitized; change in inhibitor sensitivity of phospho-308 Akt [7]: sensitization
COC[C@H]1OC(=O)c2coc3c2[C@@]1(C)C1=C(C3=O)[C@@H]2CCC(=O)[C@@]2(C)C[C@H]1OC(C)=O [wortmannin]	did not produce growth halos	–	–	–	–	–	–	–	–	drug resistance of active mutant kinase [11]: resistant
COc1ccc2c(c1OC)N=C(NC(=O)c1cccnc1)N1CCN=C21 [PIK-90]	–	approximately 5 fold	–	most pronounced	strong sensitization	5-10 fold	approximately 3 fold	most pronounced	5-10 fold	drug sensitization (mutant IC50 / WT IC50) [9]: more than 10 fold
Oc1cccc(-c2nc(N3CCOCC3)c3oc4ncccc4c3n2)c1 [PI-103]	–	–	Significant resistance is not observed	less dramatic	minimal or no sensitization	5-10 fold	Significant resistance is not observed	less dramatic	5-10 fold	rescue of PI3K-induced growth inhibition [12]: only partially rescues growth; change in inhibitor sensitivity of phospho-308 Akt [7]: Slight resistance; rescue of PI3K-induced growth inhibition [13]: completely rescues growth; block of phospho-Akt stimulation by EGF-containing media [14]: blocked
O=c1cc(N2CCOCC2)oc2c(-c3ccccc3)cccc12 [LY294002, 2-(4-morpholinyl)-8-phenyl-4H-1-benzopyran-4-one]	did not produce growth halos	–	–	–	–	–	–	–	–	reversal of p110α-induced growth inhibition [15]: partially reversed; potency as inhibitor of p110α and other PI3K family members (p110α): only a μM inhibitor
